Experimental data collected from several papers.
Protocols differ between the studies behind these lines.
Target: Mitogen-activated protein kinase kinase kinase 5 (MAP3K5, Homo sapiens, UniProt Q99683)
Sequence (Q99683 1-1374, as in one of the studies): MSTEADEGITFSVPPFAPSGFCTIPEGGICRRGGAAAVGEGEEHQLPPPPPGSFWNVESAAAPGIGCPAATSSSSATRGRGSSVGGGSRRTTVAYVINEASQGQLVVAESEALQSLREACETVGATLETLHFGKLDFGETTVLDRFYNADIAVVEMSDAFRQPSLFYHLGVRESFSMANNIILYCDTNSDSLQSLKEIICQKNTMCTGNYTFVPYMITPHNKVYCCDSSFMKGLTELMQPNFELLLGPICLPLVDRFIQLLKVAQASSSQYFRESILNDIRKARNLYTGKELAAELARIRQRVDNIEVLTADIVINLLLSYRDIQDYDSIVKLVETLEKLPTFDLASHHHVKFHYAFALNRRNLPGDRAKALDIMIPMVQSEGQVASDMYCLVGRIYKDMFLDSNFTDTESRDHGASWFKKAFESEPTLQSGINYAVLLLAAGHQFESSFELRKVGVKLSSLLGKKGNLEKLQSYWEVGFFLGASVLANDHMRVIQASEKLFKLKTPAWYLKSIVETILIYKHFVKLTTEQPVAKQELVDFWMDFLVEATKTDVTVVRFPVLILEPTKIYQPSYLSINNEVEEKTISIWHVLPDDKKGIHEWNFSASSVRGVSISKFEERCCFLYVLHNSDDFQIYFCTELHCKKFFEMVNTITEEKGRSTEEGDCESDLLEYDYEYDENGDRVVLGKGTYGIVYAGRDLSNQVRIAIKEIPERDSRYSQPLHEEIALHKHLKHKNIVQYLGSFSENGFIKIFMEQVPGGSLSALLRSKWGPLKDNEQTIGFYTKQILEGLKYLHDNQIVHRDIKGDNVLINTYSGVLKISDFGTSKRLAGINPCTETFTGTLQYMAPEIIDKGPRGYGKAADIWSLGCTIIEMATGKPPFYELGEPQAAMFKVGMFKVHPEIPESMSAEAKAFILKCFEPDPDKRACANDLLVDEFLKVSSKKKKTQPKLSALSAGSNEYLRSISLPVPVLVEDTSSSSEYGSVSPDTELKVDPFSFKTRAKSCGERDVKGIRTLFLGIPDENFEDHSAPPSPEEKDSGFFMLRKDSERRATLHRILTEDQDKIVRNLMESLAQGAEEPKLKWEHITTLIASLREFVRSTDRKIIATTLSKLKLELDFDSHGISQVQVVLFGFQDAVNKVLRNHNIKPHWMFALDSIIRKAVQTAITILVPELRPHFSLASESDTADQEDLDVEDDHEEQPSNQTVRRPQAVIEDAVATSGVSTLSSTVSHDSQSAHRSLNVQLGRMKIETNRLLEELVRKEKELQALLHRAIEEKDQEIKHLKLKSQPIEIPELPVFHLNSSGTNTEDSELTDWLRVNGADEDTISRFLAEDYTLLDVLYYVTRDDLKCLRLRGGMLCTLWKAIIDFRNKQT

SMILES | observed | method | tested at | remaining binding [%]
N[C@@H]1CCN(c2nccc(-c3cnn4ncccc34)n2)C1 | binding |  | 1 µM | 100
COc1cnc(Nc2cccc(S(N)(=O)=O)c2)nc1N1CCN(c2ccccc2)C(=O)C1 | binding | competition with immobilised ligand | 1 µM | 100
COCCOc1nc(-c2ccc(Cl)nc2)nc2c1CN(C(=O)c1ncn3ccccc13)CC2 | cell-free assay | competition with immobilised ligand | 0.1 µM | 84
c1cnn2ncc(-c3ccnc(N4CCC45COC5)n3)c2c1 | binding |  | 1 µM | 100
O=C(c1ccc(Nc2ncc(Cl)c(-c3ccc(Cl)s3)n2)cc1)N1CCC(N2CCCC2)CC1 | binding | competition with immobilised ligand | 1 µM | 100
COc1cc(-c2cn(C3CCc4ccccc4N(CC(F)(F)F)C3=O)nn2)ccc1-n1ccc(C)n1 (stereo not drawn) | cell-free assay | competition with immobilised ligand | 1 µM | 100
CC1CCCN1c1nccc(-c2cnn3ncccc23)n1 (stereo not drawn) | binding |  | 1 µM | 79
Cc1nc(N2CC[C@@H](O)C2)ncc1-c1cc(C(F)(F)F)cc2[nH]ncc12 | binding | competition with immobilised ligand | 1 µM | 100
FC(F)(F)Oc1cccc(-c2cnc3ccc(-c4ccncc4)nn23)c1 | cell-free assay | competition with immobilised ligand | 5 µM | 100
CN(c1nccc(-c2cnn3ncccc23)n1)C1CC1 | binding |  | 1 µM | 100
O=C(c1ccc(Nc2nccc(-c3cc4ccccc4s3)n2)cc1)N1CCC(N2CCCC2)CC1 | binding | competition with immobilised ligand | 1 µM | 100
C=CC(=O)N1CCC(C(=O)NCC(=O)N2CCN(c3nc(-c4cnc(N)nc4C(F)F)nc(N4CCOCC4)n3)CC2)CC1 | binding | competition with immobilised ligand | 1 µM | 100
CCN1CCN(Cc2ccc(C(=O)Nc3ccc(C)c(Oc4ccc5c(c4)CC(=O)N5)c3)cc2C(F)(F)F)CC1 | binding | competition with immobilised ligand | 1 µM | 100
COc1ccnn2ncc(-c3ccnc(N(C)C)n3)c12 | binding |  | 1 µM | 100
Cc1cnc(Nc2ccc(C(=O)N3CCC(N4CCCC4)CC3)cc2)nc1-c1cc2ccccc2s1 | binding | competition with immobilised ligand | 1 µM | 100
C[C@@H]1CN(c2cc(-c3nn(C)c4ccc(OC5(C)CC5)cc34)ncn2)C[C@H](C)O1 | cell-free assay | competition with immobilised ligand | 1 µM | 100
COc1cnc(Nc2cccc(S(N)(=O)=O)c2)nc1N1CCN(c2ccccc2)CC1 | binding | competition with immobilised ligand | 1 µM | 100
O=C(O)[C@@H]1[C@@H](Cn2nnc3ccccc3c2=O)CC[C@H]1C(=O)c1ccc(OCCC2CCOCC2)cc1 | cell-free assay | competition with immobilised ligand | 1 µM | 94
C[C@H]1CCN(c2nccc(-c3cnn4ncccc34)n2)C1 | binding |  | 1 µM | 100
Cn1cc(Cl)c2c(Oc3c(F)cc(Nc4cc(Cl)nc(N)n4)cc3F)ccnc21 | cell-free assay | competition with immobilised ligand | 0.1 µM | 97
O=C(Nc1c[nH]nc1C(=O)NC1CCNCC1)c1cc(F)cc(F)c1 | binding | competition with immobilised ligand | 1 µM | 100
